Published values of several laboratories.
Compare with care: the assays were run in different laboratories.
Effect on: metabolic stability
Host: rat

Structure (SMILES)	test system	conditions	endpoint	result
O=c1[nH]c2ccccc2n1C1CCN(CCCC(c2ccc(F)cc2)c2ccc(F)cc2)CC1	liver microsomes	100 ng/mL	microsomal CLint	8.7 µL/min/mg
Cc1[nH]c(C)c(S(=O)(=O)Nc2ccc(S(=O)(=O)F)c(Cl)c2)c1C(=O)N1CCC(F)(F)C1	liver microsomes		microsomal CLint	63.7 µL/min/mg
C[C@]12CC[C@H]3[C@@H](CCC4=CC(=O)CC[C@@]43C)[C@@H]1CC[C@@H]2O	liver microsomes	1 µM, pH 7.4	scaled CLint	2500 mL/min/kg
C[C@]12CC[C@H]3[C@@H](CCC4=CC(=O)CC[C@@]43C)[C@@H]1CC[C@@H]2O	liver microsomes		microsomal CLint	893 µL/min/mg
Cc1[nH]c(C)c(S(=O)(=O)Nc2ccc(S(F)(F)(F)(F)F)cc2)c1C(=O)N1CCC(F)(F)C1	liver microsomes		microsomal CLint	39 µL/min/mg
O=C1CCC(N2Cc3c(ccc4c3OCC43CCN(Cc4ccccc4)CC3)C2=O)C(=O)N1 (centres unmarked)	liver microsomes	1 µM	scaled CLint	22 mL/min/kg
CC(C)CC(=O)OC[C@H]1O[C@@](C#N)(c2ccc3c(N)ncnn23)[C@H](O)[C@@H]1O	hepatocytes	5 µM	hepatocyte CLint	> 318 µL/min/10⁶ cells
NCCOCC(=O)N1CCCC(C(=O)NCc2nc(-c3ccc(-c4ccc(F)cc4)cc3)cs2)C1 (centres unmarked)	liver microsomes		scaled CLint	< 7 mL/min/kg
